What is called inhibition is the share of the control response that was lost under treatment. What is called Ki is a measure of affinity in units of concentration, obtained from inhibition or displacement.

For test [1], the target named is T1, Adenosine receptor A2a (Homo sapiens, UniProt P29274). Description: Displacement of [3H]CGS21680 from human recombinant adenosine A2A receptor expressed in HEK293 cells at 10 uM by liquid scintillation counting. The class given is cell-based. Put shortly:
(§1)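 HEK293 membranes stably expressing hA2AAR (20 μg protein/tube), deaminase-treated (3 units/mL, 30 min, 37 °C). Competition against 10 nM [3H]CGS21680 in Tris-HCl 50 mM pH 7.5 with 10 mM MgCl2, 25 °C for 60 min. […] Filtered on GF/B, scintillation counted.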

Test [2] concerns the target T2, Adenosine receptor A1 (Homo sapiens) (UniProt P30542).
T2 sequence (whole entry): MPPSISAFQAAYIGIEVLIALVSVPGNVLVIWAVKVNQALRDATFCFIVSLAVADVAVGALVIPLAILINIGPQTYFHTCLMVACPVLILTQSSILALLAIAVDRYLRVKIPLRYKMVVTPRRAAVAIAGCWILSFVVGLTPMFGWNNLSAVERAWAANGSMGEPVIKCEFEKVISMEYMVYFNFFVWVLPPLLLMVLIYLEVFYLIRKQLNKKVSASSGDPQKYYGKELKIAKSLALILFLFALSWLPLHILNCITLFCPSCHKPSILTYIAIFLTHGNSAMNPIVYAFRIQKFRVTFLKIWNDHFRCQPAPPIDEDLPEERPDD
Description: Displacement of [3H]NECA from human recombinant adenosine A1 receptor expressed in CHO cells at 10 uM by liquid scintillation counting. It counts as cell-based. Summed up: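 CHO membranes stably expressing hA1AR, pretreated with adenosine deaminase (3 units/mL, 30 min, 37 °C), 22 μg protein/tube. […] GF/B filtration, scintillation counting, percent inhibition at 10 μM.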
(Loss of bound radioactivity is the signal in a displacement assay; it reports binding, not function.)

Test [3] deals with T3, Adenosine receptor A3 (Homo sapiens, UniProt P0DMS8).
T3 sequence (P0DMS8 whole entry): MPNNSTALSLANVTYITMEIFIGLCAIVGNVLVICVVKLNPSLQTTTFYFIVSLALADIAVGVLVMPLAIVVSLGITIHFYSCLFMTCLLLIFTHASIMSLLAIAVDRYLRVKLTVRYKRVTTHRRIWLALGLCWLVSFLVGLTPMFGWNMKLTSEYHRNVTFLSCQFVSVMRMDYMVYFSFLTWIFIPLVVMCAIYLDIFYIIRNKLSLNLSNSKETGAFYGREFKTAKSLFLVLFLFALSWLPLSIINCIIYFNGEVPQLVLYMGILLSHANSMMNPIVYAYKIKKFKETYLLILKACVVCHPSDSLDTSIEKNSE
As to the kind of experiment: Displacement of I-AB-MECA from human recombinant adenosine A3 receptor expressed in CHO cells.

The species named for test [4] is Homo sapiens. Description: Selectivity ratio of Ki for human adenosine A2A receptor to Ki for human adenosine A3 receptor.
Test [5] addresses T4, Adenosine receptor A2b (Homo sapiens) (UniProt P29275).
T4 sequence (whole entry): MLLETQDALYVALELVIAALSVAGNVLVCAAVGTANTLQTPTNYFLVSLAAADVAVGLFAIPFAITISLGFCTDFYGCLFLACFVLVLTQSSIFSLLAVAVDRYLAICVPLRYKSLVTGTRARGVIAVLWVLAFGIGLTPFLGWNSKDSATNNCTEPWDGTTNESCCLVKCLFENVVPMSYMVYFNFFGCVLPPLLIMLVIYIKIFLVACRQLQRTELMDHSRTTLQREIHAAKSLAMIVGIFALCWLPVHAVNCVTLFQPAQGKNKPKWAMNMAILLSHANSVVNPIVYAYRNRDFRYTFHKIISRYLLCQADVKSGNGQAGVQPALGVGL
Description: Agonist activity at human recombinant adenosine A2B receptor expressed in CHO cells assessed as stimulation of cAMP accumulation at 10 uM by liquid scintillation spectrophotometry relative to NECA. (Changes in cAMP serve as a functional read-out for many G protein-coupled receptors.)

The target of test [6] is T1, Adenosine receptor A2a. Description: Displacement of [3H]CGS21680 from human recombinant adenosine A2A receptor expressed in HEK293 cells by liquid scintillation counting. The class given is cell-based. Summed up: as §1
Test [7] has as its target Adenosine receptors; A1 & A3 (Homo sapiens) (UniProt P30542+P0DMS8). As to the kind of experiment: Selectivity for human adenosine A3 receptor over human adenosine A1 receptor.

T1 sequence (P29274 whole entry): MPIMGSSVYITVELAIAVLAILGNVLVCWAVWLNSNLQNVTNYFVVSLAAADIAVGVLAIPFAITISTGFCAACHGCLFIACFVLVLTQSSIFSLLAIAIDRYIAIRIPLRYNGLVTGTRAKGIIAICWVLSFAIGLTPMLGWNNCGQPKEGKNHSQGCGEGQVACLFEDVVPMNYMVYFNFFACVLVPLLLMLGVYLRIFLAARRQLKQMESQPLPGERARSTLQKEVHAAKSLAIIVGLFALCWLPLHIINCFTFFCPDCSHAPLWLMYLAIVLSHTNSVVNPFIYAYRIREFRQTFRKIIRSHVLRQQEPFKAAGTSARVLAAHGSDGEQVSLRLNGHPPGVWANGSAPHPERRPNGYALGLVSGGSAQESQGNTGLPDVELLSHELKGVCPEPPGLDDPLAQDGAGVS

`CNC(=O)[C@@]12C[C@@H]1[C@@H](n1cnc3c(NCc4cccc(Cl)c4)nc(C#CCCCCc4cn(-c5ccc(C(=O)O)cc5)nn4)nc31)[C@H](O)[C@@H]2O`: the values for the inhibition in test [1] and in test [2] were 40% and 0%, respectively.
With `CNC(=O)[C@@]12C[C@@H]1[C@@H](n1cnc3c(NCc4cccc(Cl)c4)nc(C#CCCCCc4cn(Cc5ccc(-n6sccc6=O)cc5)nn4)nc31)[C@H](O)[C@@H]2O`, the inhibition in test [1] was determined as 49%; in test [2] it was 15%.
On to `CNC(=O)[C@@]12C[C@@H]1[C@@H](n1cnc3c(NCc4cccc(Cl)c4)nc(C#CCCCCc4cn(CCCCNC(C)=O)nn4)nc31)[C@H](O)[C@@H]2O`, for which the inhibition in test [2] is 17%.
On to `CNC(=O)[C@@]12C[C@@H]1[C@@H](n1cnc3c(NCc4cccc(Cl)c4)nc(C#CCCC(=O)NCCNC(=O)CCCCCNC(=O)CCCCC4SCC5NC(=O)NC54)nc31)[C@H](O)[C@@H]2O` (some centres not stated), for which the results for the inhibition in test [1] and in test [2] were 47% and 12%, respectively. Besides, the Ki in test [3] was 57.7 nM.
For the compound `CNC(=O)[C@@]12C[C@@H]1[C@@H](n1cnc3c(NCc4cccc(Cl)c4)nc(C#CCCCCc4cn(CCCCCCNC5SCC6NC(=O)NC65)nn4)nc31)[C@H](O)[C@@H]2O` (some centres not stated), the inhibition in test [1] was found to be 27%. Further, the Ki in test [3] came out at 285 nM. Moreover, the inhibition (INH) in test [2] amounted to 0%.
For `CNC(=O)[C@@]12C[C@@H]1[C@@H](n1cnc3c(NCc4cccc(Cl)c4)nc(C#CCCCCc4cn(CCNC(C)=O)nn4)nc31)[C@H](O)[C@@H]2O`, the Ratio Ki in test [4] came out at 109. The Activity in test [5] turned out to be 19.4%. Besides, in test [2], the inhibition came out at 12%.
Consider `CCN1\C(=C/C=C/C=C/C2=[N+](CCCCCC(=O)NCCNC(=O)CCC#Cc3nc(NCc4cccc(Cl)c4)c4ncn([C@H]5[C@H](O)[C@H](O)[C@]6(C(=O)NC)C[C@H]56)c4n3)c3ccc(S(=O)(=O)[O-])cc3C2(C)C)C(C)(C)c2cc(S(=O)(=O)O)ccc21`, for which the Ki in test [6] worked out at 4730 nM. Also, the inhibition in test [2] worked out at 36%.
In the case of `C#CCCCC#Cc1nc(NCc2cccc(Cl)c2)c2ncn([C@@H]3[C@H](O)[C@H](O)[C@]4(C(=O)NC)C[C@H]34)c2n1`, the Ki in test [6] is 4330 nM; in test [3] it was 23.6 nM. In addition, the Selectivity ratio in test [7] is more than 400. For the same compound, the Ratio Ki in test [4] was determined as 300. Besides, the inhibition in test [2] worked out at 36%.
As to `CNC(=O)[C@@]12C[C@@H]1[C@@H](n1cnc3c(NCc4cccc(Cl)c4)nc(C#CCCC(=O)NCCNC(=O)CCCCC4SCC5NC(=O)NC54)nc31)[C@H](O)[C@@H]2O` (some centres not stated), the inhibition in test [1] was 51%; in test [2] it was 1%. Moreover, the Ki in test [3] came to 36.4 nM.
In the case of `CNC(=O)[C@@]12C[C@@H]1[C@@H](n1cnc3c(NCc4cccc(Cl)c4)nc(C#CCCCCc4cn(CCCCCCNC(=O)c5ccc(-c6c7ccc(=N)c(S(=O)(=O)O)c-7oc7c(S(=O)(=O)O)c(N)ccc67)c(C(=O)O)c5)nn4)nc31)[C@H](O)[C@@H]2O`, the inhibition in test [1] turned out to be 23%. Besides, in test [3], the Ki was found to be 416 nM. Besides, in test [2], the inhibition (INH) was found to be 0%.
As for `CNC(=O)[C@@]12C[C@@H]1[C@@H](n1cnc3c(NCc4cccc(Cl)c4)nc(C#CCCCCc4cn(C56CC7CC(CC(C7)C5)C6)nn4)nc31)[C@H](O)[C@@H]2O`, the Ratio Ki in test [4] was 500. The Activity in test [5] was determined as 36.5%. Besides, in test [2], the inhibition was found to be 22%.
As for `CNC(=O)[C@@]12C[C@@H]1[C@@H](n1cnc3c(NCc4cccc(Cl)c4)nc(C#CCCCCc4cn(CCCCN)nn4)nc31)[C@H](O)[C@@H]2O`, the inhibition in test [2] is 13%.
Consider `C#CCCCCC#Cc1nc(NCc2cccc(Cl)c2)c2ncn([C@H]3[C@H](O)[C@H](O)[C@]4(C(=O)NC)C[C@H]34)c2n1`, for which the Ki in test [6] is 7040 nM; in test [3] it was 29.4 nM. For the same compound, the Selectivity ratio in test [7] was more than 400. In addition, in test [4], the Ratio Ki stood at 300. For the same compound, in test [2], the inhibition worked out at 31%.
With `CNC(=O)[C@@]12C[C@@H]1[C@@H](n1cnc3c(NCc4cccc(Cl)c4)nc(C#CCCCCc4cn(-c5ccc(N=C=S)cc5)nn4)nc31)[C@H](O)[C@@H]2O`, the inhibition was found to be 28% in test [1] and 2% in test [2].
On to `CNC(=O)[C@@]12C[C@@H]1[C@@H](n1cnc3c(NCc4cccc(Cl)c4)nc(C#CCCCCc4cn(-c5ccc(N)cc5)nn4)nc31)[C@H](O)[C@@H]2O`, for which the inhibition in test [2] turned out to be 3%.
For `CNC(=O)[C@@]12C[C@@H]1[C@@H](n1cnc3c(NCc4cccc(Cl)c4)nc(-c4nnn(-c5ccc(N=C=S)cc5)c4CCCCc4cn(-c5ccc(N=C=S)cc5)nn4)nc31)[C@H](O)[C@@H]2O`, the inhibition came out at 40% in test [1] and 4% in test [2].
Turning to `CCNC(=O)[C@H]1O[C@@H](n2cnc3c(N)ncnc32)[C@H](O)[C@@H]1O`, the Activity in test [5] came to 100%.

The record behind these values is ChEMBL document CHEMBL1159060, “2-Dialkynyl derivatives of (N)-methanocarba nucleosides: 'Clickable' A(3) adenosine receptor-selective agonists” (Bioorg Med Chem, 2010).
